Source: article PMC3145891 (Naunyn-Schmiedeberg's Archives of Pharmacology, 2011)
Values joined by “and” are separate entries in the source; they are usually repeats but may differ in a detail not shown here. Equal entries are not always repeated. “Also recorded” adds a separate entry of the source. Blank lines part the entries; values can stand above or below the compound they belong to.

Columns and labels:
[1] = test system: PKA (VASP phosphorylation) in human platelets; assay: VASP phosphorylation western blot, pVASP Ser-157; assay type: cell-based; conditions: for Concentration needed for comparable VASP phosphorylation (PKA activation): pVASP antibody 5C6
Method in brief: (§1)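 Washed human platelets were exposed to various analog concentrations for the indicated times. Protein extracts (10 µg) were run on 9% reducing SDS-PAGE and wet-blotted to nitrocellulose. Blots were blocked in 3% milk/Tris-saline-Tween and probed 1:10,000 with 16C2 (pVASP Ser-239, PKG site) or 5C6 (pVASP Ser-157, PKA site). HRP goat anti-mouse (1:5,000) and ECL gave detection.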

PKA II = conditions: ref Poppe et al. (2008); cited from earlier work
[2] = test system: cAMP antibody (IBL cAMP-RIA); assay: IBL cAMP-RIA; assay type: binding; conditions: for Specificity IBL cAMP-RIA: EC50cAMP/EC50Analog
[3] = test system: cAMP and cGMP antibodies of the tested immunoassays; assay: Interference with the tested cAMP and cGMP immunoassays; assay type: binding
[4] = test system: cAMP antibody (ENZO cAMP-EIA); assay: ENZO cAMP-EIA, acetylation protocol; assay type: binding; conditions: for Specificity ENZO cAMP-EIA: EC50cAMP/EC50Analog, acetylated
[5] = test system: cGMP antibody (ENZO cGMP-EIA); assay: ENZO cGMP-EIA, acetylation protocol; assay type: binding; conditions: for Specificity ENZO cGMP-EIA: EC50cGMP/EC50Analog, acetylated
[6] = test system: cGMP antibody (IBL cGMP-RIA); assay: IBL cGMP-RIA; assay type: binding; conditions: for Specificity IBL cGMP-RIA: EC50cGMP/EC50Analog; for Binding constant relative to cGMP: IBL cGMP-RIA
human platelets = assay: Cell membrane permeability in washed human platelets; assay type: in vitro ADME; conditions: for Time to equilibrium of inside/outside concentration: platelets, Fig. 1b; for cNMP conc. inside platelets (% of external): washed human platelets, 37°C, normally 20 min; for Diffusion into the cell, result in words: compounds with log Kw < 1
Method in brief: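 Human blood from medication-free donors was collected into citrate–EGTA buffer. Platelet-rich plasma (300×g) was pelleted (380×g), washed in Hepes buffer pH 7.4 and used at 3 × 10^8 platelets/ml. Cells were exposed to analogs at 37°C, normally for 20 min or over a time course. They were lysed in […] buffer pH 8.1 with 1 mM IBMX on ice, then freeze/thaw and needle disruption. Lyophilized supernatant went to EIA, assuming a 5.2 fl cell volume.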

[7] = test system: cGMP antibody (Cayman cGMP-EIA); assay: Cayman cGMP-EIA; assay type: binding; conditions: EC50cGMP/EC50Analog
[8] = test system: PKG (VASP phosphorylation) in human platelets; assay: VASP phosphorylation western blot, pVASP Ser-239; assay type: cell-based; conditions: for Concentration for maximal VASP phosphorylation: after 20 min, pVASP antibody 16C2
Method in brief: as §1

PKG Iβ = conditions: ref Poppe et al. (2008); cited from earlier work
Lipophilicity = assay type: physicochemical; conditions: calculated from log Kw data, cGMP scale
[9] = test system: cGMP antibody (ENZO cGMP-EIA); assay: ENZO cGMP-EIA, non-acetylated; assay type: binding; conditions: non-acetylated cGMP-EIA from ENZO
CHO cells = assay: Cell membrane permeability in CHO cells; assay type: in vitro ADME, Chinese hamster; conditions: serum-free medium, normally 20 min
Method in brief: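 CHO cells were grown in DMEM with 10% FBS and 1% penicillin/streptomycin at 37°C, 5% CO2. Cells were exposed to various analog concentrations in serum-free medium, normally for 20 min, then PBS-washed. Lysis used hypotonic buffer on ice for 30 min, scraping, liquid-nitrogen freeze/thaw and needle disruption. Cleared supernatant was lyophilized for EIA. Intracellular concentration assumed a 1.5 pl cell volume; % permeability = intracellular/extracellular […].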

[10] = test system: cAMP antibody (ENZO cAMP-EIA); assay: ENZO cAMP-EIA, non-acetylated; assay type: binding; conditions: non-acetylated cAMP-EIA from ENZO

Structure (SMILES): O[C@@H]1[C@@H]2OP(O)(=S)OC[C@H]2O[C@H]1n1cnc2cc(Cl)c(Cl)cc21 (single isomer, unassigned) [Sp-5,6-DCl-cBIMPS]
Concentration needed for comparable VASP phosphorylation (PKA activation) [1]: 100 µM | Activation PKA II Ka (PKA II): 0.12 µM | Specificity IBL cAMP-RIA [2]: 0.005

Structure (SMILES): Cn1c(=O)c2[nH]cnc2n(C)c1=O [Theophylline, 1,3-dimethyl-7H-purine-2,6-dione]
Interference / cross-reaction with the tested immunoassays, result in words [3]: do not interfere

Structure (SMILES): Nc1ncnc2c1nc(Sc1ccc(Cl)cc1)n2[C@@H]1O[C@@H]2COP(=O)(O)O[C@H]2[C@H]1O [8-pCPT-cAMP, 8-(4-Chlorophenylthio)adenosine-3`,5`- cyclic monophosphate]
Specificity ENZO cAMP-EIA [4]: 0.0005

Structure (SMILES): Nc1nc2c(ncn2[C@@H]2O[C@@H]3COP(O)(=S)O[C@H]3[C@H]2O)c(=O)[nH]1 (single isomer, unassigned) [Rp-cGMPS, Guanosine- 3`,5`- cyclic monophosphorothioate, Rp-isomer]
Specificity ENZO cGMP-EIA [5]: 0.0027 | Specificity IBL cGMP-RIA [6]: 0.10

Time to equilibrium of inside/outside concentration (human platelets): 10 to 20 min | cNMP conc. inside platelets (% of external) (human platelets): 19.6 ± 4.7% | Cross-reactivity / binding to the cGMP antibody in the EIA, result in words [5]: strong cross-reactivity | Binding constant relative to cGMP [6]: ~30%
Structure (SMILES): Nc1nc2c(nc(Sc3ccc(Cl)cc3)n2C2O[C@@H]3COP(=O)(O)O[C@H]3[C@H]2O)c(=O)[nH]1 (stereo in doubt) [8-pCPT-cGMP, 8-(4-Chlorophenylthio)guanosine-3`,5`- cyclic monophosphate]
Specificity ENZO cGMP-EIA [5]: 2.40 | Specificity Cayman cGMP-EIA [7]: 0.0008 | Concentration for maximal VASP phosphorylation ([8]; human platelets): 50 µM | Specificity IBL cGMP-RIA [6]: 0.30 | Activation PKG Iβ Ka (PKG Iβ): 0.9 µM

Relative lipophilicity (Lipophilicity): 200 | Cross-reactivity / binding to the cGMP antibody in the EIA, result in words [5]: does not bind
Structure (SMILES): O=c1c2nc(Br)n([C@@H]3O[C@@H]4CO[P@@](O)(=S)O[C@H]4[C@H]3O)c2nc2[nH]c(-c3ccccc3)cn12 (single isomer, unassigned) [Rp-8-Br-PET-cGMPS]
Specificity ENZO cGMP-EIA [5]: 0.002 | Specificity IBL cGMP-RIA [6]: 0.011

Structure (SMILES): CC(C)Cn1c(=O)n(C)c(=O)c2[nH]cnc21 [IBMX, 3-Isobutyl-1-methylxanthine]
Interference / cross-reaction with the tested immunoassays, result in words [3]: do not interfere | Specificity ENZO cGMP-EIA [5]: <10^−6 | Specificity IBL cAMP-RIA [2]: <10^−4 | Specificity Cayman cGMP-EIA [7]: <10^−5 | Specificity IBL cGMP-RIA [6]: <10^−6 | Specificity ENZO cAMP-EIA [4]: <10^−5

cNMP conc. inside platelets (% of external) (human platelets): 0.5 ± 0.1% | Relative binding EC50cGMP/EC50Analog [9]: 2.2 and 2.21 | cNMP conc. inside CHO cells (% of external) (CHO cells): 0.3 ± 0.5%
Structure (SMILES): Nc1nc2c(ncn2[C@H]2C[C@@H]3OP(=O)(O)OC[C@H]3O2)c(=O)[nH]1 [2′-dcGMP, 2`- Deoxyguanosine- 3`,5`- cyclic monophosphate]
Diffusion into the cell, result in words (human platelets): too hydrophilic for any diffusion into the cell | Specificity ENZO cGMP-EIA [5]: 0.052 | VASP phosphorylation (PKG site), result in words ([8]; concentrations up to 2 mM): no VASP phosphorylation | Activation PKG Iβ Ka (PKG Iβ): 21 µM

Structure (SMILES): CCCC(=O)Nc1ncnc2c1ncn2[C@@H]1O[C@@H]2COP(=O)(O)O[C@H]2[C@H]1O [6-MB-cAMP, N^6-Monobutyryladenosine-3`,5`-cyclic monophosphate]
Specificity IBL cAMP-RIA [2]: 0.012 | Specificity ENZO cAMP-EIA [4]: 0.004

Relative binding EC50cGMP/EC50Analog [9]: 1.00
Structure (SMILES): Nc1nc2c(ncn2[C@@H]2O[C@@H]3COP(=O)(O)O[C@H]3[C@H]2O)c(=O)[nH]1 [cGMP, Guanosine- 3`,5`- cyclic monophosphate]
Specificity ENZO cGMP-EIA [5]: 1.00 | Specificity Cayman cGMP-EIA [7]: 1.00 | Specificity IBL cGMP-RIA [6]: 1.00 | Activation PKG Iβ Ka (PKG Iβ): 0.9 µM

Structure (SMILES): CCCCCCC(C(C)O)n1cnc2c(N)ncnc21.Cl (centres unmarked) [EHNA, 3-(6-aminopurin-9-yl)nonan-2-ol hydrochloride]
Interference / cross-reaction with the tested immunoassays, result in words [3]: do not interfere

Structure (SMILES): O=C(Nc1ncnc2c1ncn2[C@@H]1O[C@@H]2COP(=O)(O)OC2C1O)c1ccccc1 (stereo in doubt) [6-Bnz-cAMP, N^6-Benzoyladenosine-3`,5`- cyclic monophosphate]
Specificity IBL cAMP-RIA [2]: 0.009 | Specificity ENZO cAMP-EIA [4]: 0.006

Structure (SMILES): Nc1ncnc2c1nc(Br)n2[C@@H]1O[C@@H]2COP(=O)(O)O[C@H]2[C@H]1O [8-Br-cAMP, 8-Bromoadenosine-3`,5`- cyclic monophosphate]
Concentration needed for comparable VASP phosphorylation (PKA activation) [1]: 500 µM | Activation PKA II Ka (PKA II): 0.09 µM | Specificity IBL cAMP-RIA [2]: 0.026 | Specificity ENZO cAMP-EIA [4]: 0.004

Structure (SMILES): CO[C@@H]1[C@@H]2OP(=O)(O)OC[C@H]2O[C@H]1n1c(Sc2ccc(Cl)cc2)nc2c(N)ncnc21 [8-pCPT-2′-OMe-cAMP, 8-(4-Chlorophenylthio)-2`-O-methyladenosine-3`,5`- cyclic monophosphate]
Specificity ENZO cGMP-EIA [5]: 0.0002 | Specificity IBL cAMP-RIA [2]: 0.0066 | Specificity IBL cGMP-RIA [6]: <10^−4 | Specificity ENZO cAMP-EIA [4]: 0.0003

cNMP conc. inside platelets (% of external) (human platelets): 30.9 ± 5.7% | Relative binding EC50cGMP/EC50Analog [9]: 0.08 | cNMP conc. inside CHO cells (% of external) (CHO cells): 24.1 ± 9.7%
Structure (SMILES): O=c1c2nc(Br)n([C@@H]3O[C@@H]4COP(=O)(O)O[C@H]4[C@H]3O)c2nc2[nH]c(-c3ccccc3)cn12 [8-Br-PET-cGMP, β-Phenyl-1,N^2-etheno-8-Bromoguanosine-3`,5`- cyclic monophosphate]
Specificity ENZO cGMP-EIA [5]: 0.10 | Percent of the cGMP affinity to the antibody ([5]; ENZO cGMP-EIA): 10% | Concentration sufficient to activate PKG ([8]; human platelets, VASP phosphorylation): 0.25 µM | Specificity IBL cGMP-RIA [6]: 0.015 | Activation PKG Iβ Ka (PKG Iβ): 0.009 µM

Time to equilibrium of inside/outside concentration (human platelets): 10 to 20 min | cNMP conc. inside platelets (% of external) (human platelets): 12.1 ± 3.5% | Relative binding EC50cGMP/EC50Analog [9]: 6.40 | Cross-reactivity / binding to the cGMP antibody in the EIA, result in words [5]: strong cross-reactivity | cNMP conc. inside CHO cells (% of external) (CHO cells): 13.5 ± 11.5% | Binding constant relative to cGMP [6]: ~20%
Structure (SMILES): Nc1nc2c(nc(Br)n2[C@@H]2O[C@@H]3COP(=O)(O)O[C@H]3[C@H]2O)c(=O)[nH]1 [8-Br-cGMP, 8-Bromoguanosine-3`,5`- cyclic monophosphate]
Specificity ENZO cGMP-EIA [5]: 4.90 | Concentration for maximal VASP phosphorylation ([8]; human platelets): 200 µM | Specificity IBL cGMP-RIA [6]: 0.20 | Activation PKG Iβ Ka (PKG Iβ): 1.0 µM

Relative binding EC50cAMP/EC50Analog [10]: 0.22 | cNMP conc. inside platelets (% of external) (human platelets): 0.2 ± 0.3% | cNMP conc. inside CHO cells (% of external) (CHO cells): 0.1 ± 0.2%
Structure (SMILES): Nc1ncnc2c1ncn2[C@H]1C[C@@H]2OP(=O)(O)OC[C@H]2O1 [2′-dcAMP, 2`- Deoxyadenosine- 3`,5`- cyclic monophosphate]
VASP phosphorylation (PKA site), result in words [1]: no VASP phosphorylation | Diffusion into the cell, result in words (human platelets): too hydrophilic for any diffusion into the cell | Specificity ENZO cAMP-EIA [4]: 0.034

Structure (SMILES): Nc1ncnc2c1nc(Br)n2C1OC2COP(O)(=S)OC2C1O (single isomer, unassigned) [Rp-8-Br-cAMPS, 8-Bromoadenosine-3`,5`- cyclic monophosphorothioate, Rp-isomer]
Specificity ENZO cAMP-EIA [4]: 0.003

Structure (SMILES): Nc1ncnc2c1ncn2[C@@H]1O[C@@H]2COP(O)(=S)O[C@H]2[C@H]1O (single isomer, unassigned) [Rp-cAMPS, Adenosine- 3`,5`- cyclic monophosphorothioate, Rp-isomer]
Specificity IBL cAMP-RIA [2]: 0.67 | Binding constant relative to cAMP ([2]; IBL cAMP-RIA): ~66% | Cross-reactivity in the cAMP-EIA, result in words [4]: strong cross-reactivity; also recorded: significant cross-reactivity | Specificity ENZO cAMP-EIA [4]: 0.68
